# Measurements pooled from the literature.
# Target: Casein kinase I isoform gamma-3 (CSNK1G3, Homo sapiens, UniProt Q9Y6M4)
SMILES,test,setting,remaining binding [%]
Cc1cnc(Nc2ccc(C(=O)N3CCC(N4CCCC4)CC3)cc2)nc1-c1cc2ccccc2s1,"binding, competition with immobilised ligand",1 µM,100
N[C@H]1CCN(c2nccc(-c3cnn4ncccc34)n2)C1,binding,1 µM,100
O=C(Nc1c[nH]nc1C(=O)NC1CCNCC1)c1cc(F)cc(F)c1,"binding, competition with immobilised ligand",1 µM,98
Cc1nc(N2CC[C@@H](O)C2)ncc1-c1cc(C(F)(F)F)cc2[nH]ncc12,"cell-free assay, competition with immobilised ligand",1 µM,74
CCN1CCN(Cc2ccc(C(=O)Nc3ccc(C)c(Oc4ccc5c(c4)CC(=O)N5)c3)cc2C(F)(F)F)CC1,"binding, competition with immobilised ligand",1 µM,100
Cc1cnn2ncc(-c3ccnc(N(C)C)n3)c2c1,binding,1 µM,82
O=C(NCCCN1CCOCC1)c1ccc(Nc2ncc(Cl)c(-c3ccc(Cl)s3)n2)cc1,"binding, competition with immobilised ligand",1 µM,100
CSc1cccnc1N1CCN(Cc2nc3ccccc3[nH]2)CC1,"cell-free assay, competition with immobilised ligand",1 µM,86
CN(C)c1nccc(-c2cnn3ncccc23)n1,binding,1 µM,82
CCOCCn1cc(C(=O)Nc2ccc(-n3nc(-c4cccnc4)cc3C(F)(F)F)cn2)ccc1=O,"cell-free assay, competition with immobilised ligand",1 µM,100
COc1ccnn2ncc(-c3ccnc(N(C)C)n3)c12,binding,1 µM,97
O=C(c1ccc(Nc2nccc(-c3cc4ccccc4s3)n2)cc1)N1CCC(N2CCCC2)CC1,"binding, competition with immobilised ligand",1 µM,100
COc1cnc(Nc2cccc(S(N)(=O)=O)c2)nc1N1CCN(c2ccccc2)CC1,"binding, competition with immobilised ligand",1 µM,100
CNCc1ccccc1-c1csc([C@H](C)Nc2nc(C)nc3cc(OC)c(OC)cc23)c1,"cell-free assay, competition with immobilised ligand",1 µM,93
CNC(=O)[C@@H]1CC[C@@H](n2c(-c3ccc4cnccc4c3)nc3ccc(C(=O)NCc4cccc(C(N)=O)c4)cc32)C1,"binding, competition with immobilised ligand",1 µM,100
CN(CCCC(F)(F)F)c1nccc(-c2cnn3ncccc23)n1,binding,1 µM,100
Cc1c(C(=O)O)cc(-c2ccc(C3CCNCC3)cc2)c2ccc(-c3ccc(C(F)(F)F)cc3)cc12,"cell-free assay, competition with immobilised ligand",1 µM,100
c1cncc(-c2cccc(Nc3nccc(NC4CCCCC4)n3)c2)c1,"binding, competition with immobilised ligand",10 µM,100
C[C@H]1CCN(c2nccc(-c3cnn4ncccc34)n2)C1,binding,1 µM,91
O=C(O)[C@H]1[C@H](Cn2nnc3ccccc3c2=O)CC[C@@H]1C(=O)c1ccc(OCCC2CCOCC2)cc1,"cell-free assay, competition with immobilised ligand",1 µM,100
